Measurements: ChEMBL document CHEMBL5303300, “EUbOPEN Chemogenomics Library - Multiplex” (2023)
“And” between values parts separate entries of the source, which are not always exact repeats. Equal values may be shown once. *1 amine or outer side, *2 acyl side, *3 side chain or, on linkers, in order; H or OH if unused. Where a SMILES comes first, the peptide text is derived from it. Bridges are numbered along the chain shown (N, C = ends). Roman numbers before positions name the chains, in order. [ ]: non-standard residue; d: D form. Hexamethylenediamine = C(CCCN[*:2])CCN[*:1]; Dip = N[C@H](C(=O)O)C(c1ccccc1)c1ccccc1; Chg = N[C@H](C(=O)O)C1CCCCC1; NMeA = CN[C@@H](C)C(=O)O

Tested on: HEK-293T
Test: Multiplex assay against HEK293T
Assay type: toxicity, cell-based
Conditions: human, number of replicates 2
Method in brief: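 At seeding, live cells were stained with Hoechst33342, BioTracker Green Microtubule Cytoskeleton Dye, MitoTracker Red and Annexin V Alexa Fluor 680. After compound addition they were imaged on a CQ1 microscope at 37°C and 5% CO2, and CellPathfinder machine-learning gating sorted them into Hoechst high-intensity objects or normal cells, with normal cells further split into healthy, pyknosed or fragmented nuclei and pyknosed cells into mitotic or apoptotic. Tubulin, mitochondrial-mass and membrane-permeability phenotypes are given as per cents of cells with healthy nuclei.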

[1] = 12 h, 10 µM, compound concentration 10 uM
[2] = 24 h, 10 µM, compound concentration 10 uM
[3] = 48 h, 10 µM, compound concentration 10 uM
[4] = 12 h, 1 µM, compound concentration 1 uM
[5] = 24 h, 1 µM, compound concentration 1 uM
[6] = 48 h, 1 µM, compound concentration 1 uM

SMILES: CCOC(=O)Nc1cc(-c2ccc(C)c(NS(C)(=O)=O)c2)nn2c(C)nnc12
- Population Apoptotic (%) [1]: 36% and 38% and 52% and 40%
- Population Fragmented Nuclei (%) [1]: 2% and 3%
- Population Healthy Nuclei (%) [1]: 78% and 74% and 75% and 79%
- Population Hoechst High Intensity Objects (%) [1]: 4% and 3%
- Population Membrane Permeable-Phenotype (%) [1]: 5% and 11% and 2%
- Population Mitochondria Different-Phenotype (%) [1]: 15% and 28% and 21% and 20%
- Population Mitotic Cells (%) [1]: 63% and 61% and 47% and 59%
- Population Normal (%) [1]: 95% and 96%
- Population Pyknosed Nuclei (%) [1]: 19% and 22% and 21% and 17%
- Population Tubulin-Different-Phenotype (%) [1]: 56% and 71% and 58% and 55%
- Total Cell Count [1]: 892 and 664 and 646 and 672
- Population Apoptotic (%) [2]: 40% and 25% and 30% and 24%
- Population Fragmented Nuclei (%) [2]: 3% and 4% and 2%
- Population Healthy Nuclei (%) [2]: 82% and 86% and 84% and 85%
- Population Hoechst High Intensity Objects (%) [2]: 5% and 4%
- Population Membrane Permeable-Phenotype (%) [2]: 3% and 0% and 1%
- Population Mitotic Cells (%) [2]: 59% and 75% and 69%
- Population Normal (%) [2]: 94% and 95%
- Population Pyknosed Nuclei (%) [2]: 13% and 9% and 12% and 10%
- Population Tubulin-Different-Phenotype (%) [2]: 32% [middle of 4 runs]
- Total Cell Count [2]: 755 and 1187 and 821 and 806
- Population Apoptotic (%) [3]: 25% and 42% and 30% and 29%
- Population Fragmented Nuclei (%) [3]: 9% and 5% and 7% and 6%
- Population Healthy Nuclei (%) [3]: 83% and 79% and 80% and 82%
- Population Hoechst High Intensity Objects (%) [3]: 5% and 9%
- Population Membrane Permeable-Phenotype (%) [3]: 0% and 1%
- Population Mitotic Cells (%) [3]: 75% and 57% and 69% and 70%
- Population Normal (%) [3]: 94% and 90%
- Population Pyknosed Nuclei (%) [3]: 7% and 15% and 11%
- Total Cell Count [3]: 1217 and 690 and 964 and 833

SMILES: O=C1NC(=O)C(c2ccccc2[N+](=O)[O-])=C1Nc1ccc(O)c(Cl)c1
- Population Apoptotic (%) [4]: 41% and 45%
- Population Fragmented Nuclei (%) [4]: 4% and 2%
- Population Healthy Nuclei (%) [4]: 82% and 83%
- Population Hoechst High Intensity Objects (%) [4]: 6% and 3%
- Population Membrane Permeable-Phenotype (%) [4]: 2%
- Population Mitochondria Different-Phenotype (%) [4]: 11% and 12%
- Population Mitotic Cells (%) [4]: 58% and 54%
- Population Normal (%) [4]: 93% and 96%
- Population Pyknosed Nuclei (%) [4]: 13%
- Population Tubulin-Different-Phenotype (%) [4]: 41%
- Total Cell Count [4]: 694 and 574
- Population Apoptotic (%) [1]: 32% and 38%
- Population Fragmented Nuclei (%) [1]: 6% and 5%
- Population Healthy Nuclei (%) [1]: 82% and 87%
- Population Hoechst High Intensity Objects (%) [1]: 4% and 7%
- Population Membrane Permeable-Phenotype (%) [1]: 6% and 4%
- Population Mitochondria Different-Phenotype (%) [1]: 8% and 5%
- Population Mitotic Cells (%) [1]: 67% and 61%
- Population Normal (%) [1]: 95% and 92%
- Population Pyknosed Nuclei (%) [1]: 11% and 7%
- Population Tubulin-Different-Phenotype (%) [1]: 34% and 31%
- Total Cell Count [1]: 496 and 670
- Population Apoptotic (%) [5]: 40% and 37%
- Population Fragmented Nuclei (%) [5]: 4% and 3%
- Population Healthy Nuclei (%) [5]: 86% and 88%
- Population Hoechst High Intensity Objects (%) [5]: 5% and 7%
- Population Membrane Permeable-Phenotype (%) [5]: 2%
- Population Mitochondria Different-Phenotype (%) [5]: 3% and 5%
- Population Mitotic Cells (%) [5]: 59% and 62%
- Population Normal (%) [5]: 94% and 92%
- Population Pyknosed Nuclei (%) [5]: 8%
- Population Tubulin-Different-Phenotype (%) [5]: 22% and 24%
- Total Cell Count [5]: 1100 and 894
- Population Apoptotic (%) [2]: 26% and 19%
- Population Fragmented Nuclei (%) [2]: 4% and 8%
- Population Healthy Nuclei (%) [2]: 89% and 83%
- Population Hoechst High Intensity Objects (%) [2]: 5% and 7%
- Population Membrane Permeable-Phenotype (%) [2]: 5% and 3%
- Population Mitochondria Different-Phenotype (%) [2]: 2% and 1%
- Population Mitotic Cells (%) [2]: 73% and 80%
- Population Normal (%) [2]: 94% and 92%
- Population Pyknosed Nuclei (%) [2]: 6% and 7%
- Population Tubulin-Different-Phenotype (%) [2]: 14% and 18%
- Total Cell Count [2]: 721 and 1015
- Population Apoptotic (%) [6]: 14% and 15%
- Population Fragmented Nuclei (%) [6]: 13% and 9%
- Population Healthy Nuclei (%) [6]: 83% and 87%
- Population Hoechst High Intensity Objects (%) [6]: 7% and 9%
- Population Membrane Permeable-Phenotype (%) [6]: 5% and 4%
- Population Mitochondria Different-Phenotype (%) [6]: 0%
- Population Mitotic Cells (%) [6]: 85% and 84%
- Population Normal (%) [6]: 92% and 90%
- Population Pyknosed Nuclei (%) [6]: 2% and 3%
- Population Tubulin-Different-Phenotype (%) [6]: 12% and 11%
- Total Cell Count [6]: 2762 and 1997
- Population Apoptotic (%) [3]: 11% and 2%
- Population Fragmented Nuclei (%) [3]: 14% and 21%
- Population Healthy Nuclei (%) [3]: 82% and 77%
- Population Hoechst High Intensity Objects (%) [3]: 6% and 9%
- Population Membrane Permeable-Phenotype (%) [3]: 7% and 8%
- Population Mitochondria Different-Phenotype (%) [3]: 0%
- Population Mitotic Cells (%) [3]: 88% and 97%
- Population Normal (%) [3]: 93% and 90%
- Population Pyknosed Nuclei (%) [3]: 3% and 1%
- Population Tubulin-Different-Phenotype (%) [3]: 7%
- Total Cell Count [3]: 1557 and 2547

SMILES: CN[C@@H](C)C(=O)N[C@H](C(=O)N1CCC[C@H]1C(=O)N[C@H](C(=O)NCCCCCCNC(=O)[C@@H](NC(=O)[C@@H]1CCCN1C(=O)[C@@H](NC(=O)[C@H](C)NC)C1CCCCC1)C(c1ccccc1)c1ccccc1)C(c1ccccc1)c1ccccc1)C1CCCCC1 (I: H-[NMeA][Chg]P[Dip] / II: H-[NMeA][Chg]P[Dip]; linker I:C-II:C via Hexamethylenediamine)
- Population Apoptotic (%) [4]: 45% and 56%
- Population Fragmented Nuclei (%) [4]: 3% and 1%
- Population Healthy Nuclei (%) [4]: 85%
- Population Hoechst High Intensity Objects (%) [4]: 7% and 5%
- Population Membrane Permeable-Phenotype (%) [4]: 2%
- Population Mitochondria Different-Phenotype (%) [4]: 27% and 23%
- Population Mitotic Cells (%) [4]: 54% and 43%
- Population Normal (%) [4]: 92% and 94%
- Population Pyknosed Nuclei (%) [4]: 10% and 13%
- Population Tubulin-Different-Phenotype (%) [4]: 59% and 58%
- Total Cell Count [4]: 599 and 505
- Population Apoptotic (%) [1]: 83% and 76%
- Population Fragmented Nuclei (%) [1]: 4% and 2%
- Population Healthy Nuclei (%) [1]: 75% and 79%
- Population Hoechst High Intensity Objects (%) [1]: 12% and 5%
- Population Membrane Permeable-Phenotype (%) [1]: 3% and 0%
- Population Mitochondria Different-Phenotype (%) [1]: 76%
- Population Mitotic Cells (%) [1]: 16% and 23%
- Population Normal (%) [1]: 87% and 94%
- Population Pyknosed Nuclei (%) [1]: 20% and 17%
- Population Tubulin-Different-Phenotype (%) [1]: 96% and 98%
- Total Cell Count [1]: 501 and 525
- Population Apoptotic (%) [5]: 43% and 54%
- Population Fragmented Nuclei (%) [5]: 5% and 3%
- Population Healthy Nuclei (%) [5]: 87%
- Population Hoechst High Intensity Objects (%) [5]: 6% and 7%
- Population Membrane Permeable-Phenotype (%) [5]: 2% and 1%
- Population Mitochondria Different-Phenotype (%) [5]: 16% and 20%
- Population Mitotic Cells (%) [5]: 56% and 45%
- Population Normal (%) [5]: 93%
- Population Pyknosed Nuclei (%) [5]: 7% and 8%
- Population Tubulin-Different-Phenotype (%) [5]: 40% and 44%
- Total Cell Count [5]: 944 and 671
- Population Apoptotic (%) [2]: 79% and 67%
- Population Fragmented Nuclei (%) [2]: 7% and 4%
- Population Healthy Nuclei (%) [2]: 66% and 80%
- Population Hoechst High Intensity Objects (%) [2]: 12% and 7%
- Population Membrane Permeable-Phenotype (%) [2]: 1% and 0%
- Population Mitochondria Different-Phenotype (%) [2]: 85% and 82%
- Population Mitotic Cells (%) [2]: 20% and 32%
- Population Normal (%) [2]: 87% and 92%
- Population Pyknosed Nuclei (%) [2]: 26% and 15%
- Population Tubulin-Different-Phenotype (%) [2]: 92% and 95%
- Total Cell Count [2]: 463 and 559
- Population Apoptotic (%) [6]: 19% and 25%
- Population Fragmented Nuclei (%) [6]: 9% and 7%
- Population Healthy Nuclei (%) [6]: 86% and 87%
- Population Hoechst High Intensity Objects (%) [6]: 6% and 8%
- Population Membrane Permeable-Phenotype (%) [6]: 3% and 0%
- Population Mitochondria Different-Phenotype (%) [6]: 2% and 5%
- Population Mitotic Cells (%) [6]: 80% and 74%
- Population Normal (%) [6]: 93% and 91%
- Population Pyknosed Nuclei (%) [6]: 3% and 5%
- Population Tubulin-Different-Phenotype (%) [6]: 18% and 25%
- Total Cell Count [6]: 2232 and 1305
- Population Apoptotic (%) [3]: 80% and 75%
- Population Fragmented Nuclei (%) [3]: 9% and 7%
- Population Healthy Nuclei (%) [3]: 72% and 74%
- Population Hoechst High Intensity Objects (%) [3]: 9% and 10%
- Population Membrane Permeable-Phenotype (%) [3]: 4% and 2%
- Population Mitochondria Different-Phenotype (%) [3]: 53% and 56%
- Population Mitotic Cells (%) [3]: 19% and 24%
- Population Normal (%) [3]: 90% and 89%
- Population Pyknosed Nuclei (%) [3]: 18% and 17%
- Population Tubulin-Different-Phenotype (%) [3]: 82% and 84%
- Total Cell Count [3]: 653 and 709
